Source: PubChem
A selection: hits, their analogues and other compounds. The true share with any hit is near 3.8%.
KCNK9 block: human KCNK9 channel inhibition; hit rate 1.2% among 310,000; B-score at 10 µM; Q9NPC2; HEK293 KCNK9, FluxOR thallium flux fluorescence; hits give low values;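 active means ratio B-score over 3 SD below the library mean, with starting fluorescence within 5 SD of its mean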;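 further: negative B-score means less thallium flux so channel inhibition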
KCNK3 inh: human KCNK3 channel inhibition, primary screen. B-score at 10 µM. O14649. hit rate 0.84% among 340,000. CHO-KCNK3 thallium flux, FluxOR fluorescence; hits give low values;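 active means B-score under library mean minus 4 SD, starting fluorescence ratio at most library mean plus 5 SD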;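 further: more negative B-score means stronger inhibition of thallium flux through KCNK3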
Kir21 inh: Kir2.1 (mouse) channel inhibition | P35561 | HEK293-Kir2.1, FluxOR thallium flux fluorescence; hits give low values | B-score at 10 µM | hit rate 0.85% among 310,000;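 active means fluorescence ratio B-score at or below minus 3 SD of library scores, with starting-brightness B-score within 2 SD, cut at about -4.2 in these data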;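 further: channel flux triggered by added potassium and thallium sulfate stimulus; B-score of peak minus minimum fluorescence over baseline after thallium stimulus; more negative B-score means stronger Kir2.1 block with less thallium influx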
KCNQ1 inh: inhibitors of human KCNQ1 potassium channel; hit rate 1.3% among 310,000; CHO-K1 KCNQ1, FluxOR thallium flux fluorescence; hits give high values; AID 2642; B-score at 10 µM;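 active means compounds whose thallium flux B-score, printed positive for inhibition, exceeds three library SD while starting fluorescence stays within three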;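 further: channel opened by potassium depolarization with thallium stimulus after 20 min compound exposure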
Target sequence (P51787 whole entry, looked up): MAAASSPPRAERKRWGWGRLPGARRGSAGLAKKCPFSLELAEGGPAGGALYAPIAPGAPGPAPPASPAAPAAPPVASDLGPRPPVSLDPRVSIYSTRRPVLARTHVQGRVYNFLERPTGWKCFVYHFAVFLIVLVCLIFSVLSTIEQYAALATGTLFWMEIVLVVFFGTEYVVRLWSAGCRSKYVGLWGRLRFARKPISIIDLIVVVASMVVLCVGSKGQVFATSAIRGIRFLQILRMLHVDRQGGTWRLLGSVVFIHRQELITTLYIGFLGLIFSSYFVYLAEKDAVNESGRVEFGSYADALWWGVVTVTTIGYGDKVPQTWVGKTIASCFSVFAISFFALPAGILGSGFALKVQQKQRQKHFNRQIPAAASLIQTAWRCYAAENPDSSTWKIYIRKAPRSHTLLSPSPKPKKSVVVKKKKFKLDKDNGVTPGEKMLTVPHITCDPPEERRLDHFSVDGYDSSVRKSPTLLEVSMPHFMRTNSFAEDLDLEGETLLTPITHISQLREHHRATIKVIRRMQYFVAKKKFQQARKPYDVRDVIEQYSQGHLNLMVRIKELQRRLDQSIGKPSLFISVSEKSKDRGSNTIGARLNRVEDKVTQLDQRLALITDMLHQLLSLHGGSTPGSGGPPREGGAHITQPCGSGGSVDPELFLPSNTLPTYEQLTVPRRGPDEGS
KCNQ1 pot: potentiates or activates the human KCNQ1 potassium channel | CHO-K1 KCNQ1, thallium flux FluxOR fluorescence; hits give high values | B-score at 10 µM | P51787 | hit rate 0.35% among 310,000 | AID 2648;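 active means fluorescence ratio B-score, a plate-corrected score, at least three library SD, with initial intensity B-score within 5 SD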
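Assay system: CHO-K1 cells stably expressing KCNQ1. Medium: assay buffer for compound exposure, DMSO matched across wells. Timing: 37 °C overnight plating, 90-min dark dye load, 20-min compound pretreatment. Signal: kinetic FluxOR fluorescence, 10 s baseline plus 110 s post-stimulus.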
hERG protect: compounds protecting human hERG from proarrhythmic drug block; CHO-hERG, FluxOR thallium flux, dofetilide IC70 present; activation (rescue from dofetilide block), less the hit threshold, % at 10 µM; Q12809; hit rate 0.51% among 310,000;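 active means activation above the mean of controls blocked by dofetilide plus 5 SD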;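 further: thallium influx through hERG after potassium depolarization seen as dye fluorescence rise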
* = called active by the depositor; i = inactive; . = not tested or not shown.

SMILES	KCNK9 block	KCNK3 inh	Kir21 inh	KCNQ1 inh	KCNQ1 pot	hERG protect
CCN1CCN(Cc2ccc(NC(=O)Nc3ccc(SC)cc3)cc2)CC1	i	i	-4.8*	i	i	-12
Cc1ccc(S(=O)(=O)N2CCCCC2)cc1NC(=O)c1cc2ccccc2o1	.	-9*	.	.	.	.
CC(=O)CCC(=O)N1CCC(n2nccc2NC(=O)c2ccccc2C)CC1	i	i	-0.01	i	i	-4
COc1cc(CNCc2ccccn2)ccc1OCc1c(Cl)cccc1Cl	i	i	-8.8*	i	i	-1
CCOC(=O)c1sc(NC(=O)CSc2n[nH]c(-c3ccccc3)n2)c(C#N)c1C	i	i	0.22	i	i	-19
CCSC1=C(C#N)C(c2cccs2)C(C(=O)OC)=C(C)N1 (stereo not drawn)	i	i	-4	i	i	-3
CCC1Sc2ccc(S(=O)(=O)Nc3ccc(OC)cc3)cc2NC1=O (stereo not drawn)	i	i	-0.51	i	i	-6
COc1ccc(-c2nc(CS(=O)(=O)CC(=O)NCCCN3CCN(C)CC3)c(C)o2)cc1	i	i	-0.02	i	i	-10
COC(=O)N/N=C/c1cc(N=Nc2ccccc2Cl)ccc1O	-7.9*	i	0.74	i	i	-10
C1CCN(CCCNC2C3CC4CC(C3)CC2C4)C1 (stereo not drawn)	i	i	-11*	i	i	-9
Cc1nc(NC(=O)CSc2nnnn2Cc2ccccc2)sc1C	i	i	-1	i	i	5.0*
Cn1nnnc1SCC(=O)NC1CCCc2ccccc21 (stereo not drawn)	i	i	0.32	i	i	6.3*
CC(C)c1ccc(NC(=S)N(C)CCc2ccccn2)cc1	i	i	-1	i	i	29*
CCOc1ccc(S(=O)(=O)NCCC(=O)NCC(c2ccc(OC)cc2)N2CCCCC2)cc1 (stereo not drawn)	i	i	-0.11	i	i	-9
CCN(C(=O)COC(=O)c1ccc(SC)cc1OC)C1CCS(=O)(=O)C1 (stereo not drawn)	.	i	.	.	.	.
O=C(CCC(=O)N1CCOc2ccc(Cl)cc21)NCCCN1CCN(c2ccccc2F)CC1	i	i	-2	i	i	-12
O=C(O)c1cc([N+](=O)[O-])ccc1N1CCCCC1	i	i	-0.41	i	i	-3
O=C(COC(=O)C1(c2ccc(Cl)cc2)CCCC1)N1CCc2ccccc21	i	i	0	i	i	-12
CCCCNc1c(-c2ccc(SC(C)CC)cc2)nc2ccccn12 (stereo not drawn)	-7.8*	i	-1.3	8*	i	-38
Cc1cc(C)n(CCNS(=O)(=O)c2ccccc2)n1	i	i	1.2	i	i	-2
O=C(Nc1ccccc1C(=O)O)c1ccc2c(c1)C(=O)N(c1cccc([N+](=O)[O-])c1)C2=O	i	i	0.52	i	i	7.0*
CC(=O)N(c1cccc(Cl)c1)c1nc(C)cc(C)c1C#N	i	i	-1.9	i	i	-15
Cc1ccc(S(=O)(=O)NCc2ccc(C(=O)NCCc3ccc(S(N)(=O)=O)cc3)cc2)cc1	i	i	-0.17	i	i	-4
Fc1ccccc1OCCSc1nnnn1-c1ccccc1	i	i	-0.37	i	i	-9
Cc1ccc2c(c1)N(C(=O)CCC(=O)NCC(C)c1ccccc1)CC(C)O2 (stereo not drawn)	i	i	-0.82	i	i	-13
SMILES	KCNK9 block	KCNK3 inh	Kir21 inh	KCNQ1 inh	KCNQ1 pot	hERG protect
Cc1cccc(-c2noc(CCC(=O)N3CCN(c4cc(C)ccc4C)CC3)n2)c1	.	-9.8*	.	.	.	.
C=C[C@@]1(C)CC(=O)[C@]2(O)[C@@]3(C)[C@@H](O)CCC(C)(C)[C@@H]3[C@H](O)[C@H](OC(C)=O)[C@@]2(C)O1	i	i	0.06	i	12*	-14
COc1ccccc1-c1nc(S(=O)(=O)c2ccc(Cl)cc2)c(N(C)C)o1	i	i	-0.28	i	i	5.4*
c1ccc2c(c1)oc1c(Nc3ccc(CN4CCOCC4)cc3)ncnc12	i	i	-5*	i	i	-15
COc1cccc(NC(=S)N(CCCN2CCCC2)Cc2cccn2Cc2ccc(Cl)cc2)c1	i	i	-8.5*	i	i	-18
Cc1cc(Sc2ncnc(N)c2[N+](=O)[O-])ncn1	i	i	-1.2	6*	i	-24
OC(CCN1CCOCC1)c1ccccc1 (stereo not drawn)	i	i	-1.6	i	i	9.3*
O=S(=O)(c1ccccc1Br)N(Cc1ccccc1)CC(O)COCc1ccccc1 (stereo not drawn)	.	i	.	.	.	.
NC(N)=N/N=C/c1ccc2cccc(OCc3ccccc3)c2n1	i	i	-5.3*	6*	i	-25
COc1ccc(S(=O)(=O)n2nc(OC(=O)c3ccccc3)cc2N)cc1	i	i	0.11	i	i	-12
Cc1ccc(C(C)NC(=S)NCc2ccc(F)cc2)cc1C (stereo not drawn)	i	i	-11*	i	i	-9
CCOc1ccc(NC(=S)NS(=O)(=O)c2cc(Br)ccc2OCC)cc1	i	i	0.25	i	i	7.1*
CC(C)(C)C1CCc2c(sc(NC(=O)C3CC=CCC3C(=O)O)c2C#N)C1 (stereo not drawn)	i	i	0.31	i	i	14*
CN(c1ccccc1)S(=O)(=O)c1cccc(NC(=O)COc2ccccc2)c1	.	i	.	.	.	.
CC(NCC(O)COC1CCC(C(C)(C)C)CC1)c1ccccc1 (stereo not drawn)	i	i	-8.6*	i	i	-14
Cn1nc(C(F)(F)F)c2cc(C(=O)Nc3ccc(F)cc3F)sc21	-7.2*	i	0.75	i	i	-5
CN(C(=O)COC(=O)c1cc(=O)[nH]c2ccccc12)c1ccccc1	.	i	.	.	.	.
Cc1cc(-c2ccccc2)nc(N/N=C/c2ccco2)n1	i	i	0.2	i	i	-14
O=[N+]([O-])c1ccc(NCCNS(=O)(=O)c2ccccc2)c(C(F)(F)F)c1	i	i	-5.8*	i	i	-6
Cc1c(-c2ccn[nH]2)cc(NC(=O)c2ccc(Cl)cc2)c(=O)n1N	i	i	-0.25	i	i	5.0*
COc1ccccc1NC(=O)c1ccc(S(=O)(=O)N(C)c2ccccc2)cc1	.	i	.	.	.	.
CCc1ccc(S(=O)(=O)NC(=S)NC2CCCCC2)cc1	i	i	0.29	i	23*	21*
